Measured values as given in ChEMBL document CHEMBL2021927, “Synthesis and evaluation of the cytotoxicities of tetraindoles: observation that the 5-hydroxy tetraindole (SK228) induces G₂ arrest and apoptosis in human breast cancer cells” (J Med Chem, 2012).
pIC50: −log10 of the molar value.

How the values were obtained:
[1] = tested on: MDA-MB-231; experiment: Growth inhibition of human MDA-MB-231 cells after 48 hrs by MTT assay; assay type: functional, cell-based; details: MDA-MB-231, 48 h
[2] = tested on: MCF7; experiment: Growth inhibition of human MCF7 cells after 48 hrs by MTT assay; assay type: functional, cell-based; details: MCF7, 48 h
[3] = tested on: MDA-MB-231; experiment: Growth inhibition of human MDA-MB-231 cells at 20 uM after 48 hrs by MTT assay; assay type: functional; details: MDA-MB-231, 48 h, read-out: GI
Summary of the method: (§1)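 MTT viability assay with 48 h exposure at a single 20 μM concentration. Result given as percent inhibition of cell growth; n = 3.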

[4] = tested on: MCF7; experiment: Growth inhibition of human MCF7 cells at 20 uM after 48 hrs by MTT assay; assay type: functional; details: MCF7, 48 h, read-out: GI; summary of the method: as §1

c1ccc2c(C3CCCC(c4c[nH]c5ccccc45)(c4c[nH]c5ccccc45)C3)c[nH]c2c1 (stereo not drawn)
pIC50 [1]: 4.70 | pIC50 [2]: 4.70

Oc1ccc2c(C(c3ccc(C(c4c[nH]c5cc(O)ccc45)c4c[nH]c5cc(O)ccc45)cc3)c3c[nH]c4cc(O)ccc34)c[nH]c2c1
inhibition of growth at 20 µM [3]: 16% | inhibition of growth at 20 µM [4]: 0% | pIC50 [1]: < 4.70 | pIC50 [2]: < 4.70

c1cc(C(c2c[nH]c3ccccc23)c2c[nH]c3ccccc23)cc(C(c2c[nH]c3ccccc23)c2c[nH]c3ccccc23)c1
inhibition of growth at 20 µM [4]: 32% | pIC50 [1]: 4.61 | pIC50 [2]: < 4.70

Oc1ccc2[nH]cc(C(c3ccc(C(c4c[nH]c5ccccc45)c4c[nH]c5ccccc45)cc3)c3c[nH]c4ccc(O)cc34)c2c1
inhibition of growth at 20 µM [3]: 36% | inhibition of growth at 20 µM [4]: 23% | pIC50 [1]: < 4.70 | pIC50 [2]: < 4.70

Oc1ccc2[nH]cc(C(c3cccc(C(c4c[nH]c5ccc(O)cc45)c4c[nH]c5ccc(O)cc45)c3)c3c[nH]c4ccc(O)cc34)c2c1
inhibition of growth at 20 µM [3]: 0% | pIC50 [1]: < 4.70 | pIC50 [2]: 4.75

Brc1ccc2[nH]cc(C(c3ccc(C(c4c[nH]c5ccc(Br)cc45)c4c[nH]c5ccc(Br)cc45)cc3)c3c[nH]c4ccc(Br)cc34)c2c1
inhibition of growth at 20 µM [3]: 5% | inhibition of growth at 20 µM [4]: 25% | pIC50 [1]: < 4.70 | pIC50 [2]: < 4.70

c1ccc(C(c2c[nH]c3ccccc23)c2c[nH]c3ccccc23)c(Oc2ccccc2C(c2c[nH]c3ccccc23)c2c[nH]c3ccccc23)c1
inhibition of growth at 20 µM [3]: 8% | inhibition of growth at 20 µM [4]: 48% | pIC50 [1]: < 4.70 | pIC50 [2]: < 4.70

N#Cc1ccc2[nH]cc(C(c3ccc(C(c4c[nH]c5ccc(C#N)cc45)c4c[nH]c5ccc(C#N)cc45)cc3)c3c[nH]c4ccc(C#N)cc34)c2c1
inhibition of growth at 20 µM [3]: 8% | pIC50 [1]: < 4.70 | pIC50 [2]: 5.02

c1ccc2c3c([nH]c2c1)Cc1c([nH]c2ccccc12)Cc1c([nH]c2ccccc12)Cc1c([nH]c2ccccc12)C3
pIC50 [1]: 6.00 | pIC50 [2]: 5.89

c1ccc2c(Cc3c[nH]c4ccccc34)c[nH]c2c1 [ARUNDINE]
pIC50 [1]: 5.00 | pIC50 [2]: 4.30

Brc1ccc2[nH]cc(C(c3ccc(C(c4c[nH]c5ccccc45)c4c[nH]c5ccccc45)cc3)c3c[nH]c4ccc(Br)cc34)c2c1
inhibition of growth at 20 µM [3]: 8% | inhibition of growth at 20 µM [4]: 17% | pIC50 [1]: < 4.70 | pIC50 [2]: < 4.70

Nc1ccc2[nH]cc(C(c3ccc(C(c4c[nH]c5ccc(N)cc45)c4c[nH]c5ccc(N)cc45)cc3)c3c[nH]c4ccc(N)cc34)c2c1
inhibition of growth at 20 µM [3]: 35% | inhibition of growth at 20 µM [4]: 25% | pIC50 [1]: < 4.70 | pIC50 [2]: < 4.70

c1ccc2c(C(c3ccc(C(c4c[nH]c5ccccc45)c4c[nH]c5ccccc45)cc3)c3c[nH]c4ccccc34)c[nH]c2c1
pIC50 [1]: 5.01 | pIC50 [2]: 4.79

c1ccc2c(C(c3ccc(C(c4c[nH]c5ccccc45)c4c[nH]c5ccccc45)s3)c3c[nH]c4ccccc34)c[nH]c2c1
inhibition of growth at 20 µM [3]: 36% | inhibition of growth at 20 µM [4]: 34% | pIC50 [1]: < 4.70 | pIC50 [2]: < 4.70

COc1ccc2[nH]cc(C(c3ccc(C(c4c[nH]c5ccc(OC)cc45)c4c[nH]c5ccc(OC)cc45)cc3)c3c[nH]c4ccc(OC)cc34)c2c1
inhibition of growth at 20 µM [3]: 3% | inhibition of growth at 20 µM [4]: 43% | pIC50 [1]: < 4.70 | pIC50 [2]: < 4.70

Oc1ccc2[nH]cc(C(c3ccc(C(c4c[nH]c5ccccc45)c4c[nH]c5ccccc45)cc3)c3c[nH]c4ccccc34)c2c1 (stereo not drawn)
pIC50 [1]: 4.86 | pIC50 [2]: 4.90

Oc1ccc2[nH]cc(C(c3ccc(C(c4c[nH]c5ccc(O)cc45)c4c[nH]c5ccc(O)cc45)cc3)c3c[nH]c4ccccc34)c2c1 (stereo not drawn)
pIC50 [1]: 5.11 | pIC50 [2]: 5.20
